Assays:
[1] = molecular target: Cruzipain (Trypanosoma cruzi) (UniProt P25779); test: Inhibition of recombinant Trypanosoma cruzi cruzain at 5 uM using Z-FR-AMC as substrate and measured at 12 sec interval for 5 mins without preincubation by fluorimetric analysis relative to control
Method in brief: (§1)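 Recombinant rhodesain or cruzain (1 nM) in 0.1 M sodium acetate pH 5.5, 0.01% Triton X-100, 1 mM β-mercaptoethanol. Compound at a single concentration, either without or after 10 min enzyme pre-incubation. Inhibition is relative to DMSO, with E-64 as positive control. Done in duplicate (primary screen) or triplicate.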

[2] = molecular target: Cruzipain (Trypanosoma cruzi) (UniProt P25779); test: Inhibition of recombinant Trypanosoma cruzi cruzain at 5 uM using Z-FR-AMC as substrate preincubated for 10 mins followed by substrate addition and measured at 12 sec interval for 5 mins by fluorimetric analysis relative to control; conditions: time 15.0 min; method in brief: as §1
[3] = molecular target: Rhodesain (Trypanosoma brucei rhodesiense) (UniProt Q95PM0); test: Inhibition of recombinant Trypanosoma brucei rhodesain expressed in Pichia pastoris at 5 uM using Z-FR-AMC as substrate and measured at 12 sec interval for 5 mins without preincubation by fluorimetric analysis relative to control; method in brief: as §1
Rhodesain (Trypanosoma brucei rhodesiense), sequence (Q95PM0 1-450): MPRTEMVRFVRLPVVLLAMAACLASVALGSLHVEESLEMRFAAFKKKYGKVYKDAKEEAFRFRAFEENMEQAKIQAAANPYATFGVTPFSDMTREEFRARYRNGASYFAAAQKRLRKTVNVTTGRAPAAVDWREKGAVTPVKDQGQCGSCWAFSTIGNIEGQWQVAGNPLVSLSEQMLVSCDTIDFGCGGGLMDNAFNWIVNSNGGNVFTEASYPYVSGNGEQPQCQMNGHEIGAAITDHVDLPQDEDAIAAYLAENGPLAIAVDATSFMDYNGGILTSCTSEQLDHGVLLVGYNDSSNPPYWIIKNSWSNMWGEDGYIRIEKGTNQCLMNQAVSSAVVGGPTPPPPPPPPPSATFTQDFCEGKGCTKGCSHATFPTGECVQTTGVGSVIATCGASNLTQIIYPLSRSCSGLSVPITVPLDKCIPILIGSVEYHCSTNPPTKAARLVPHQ

[4] = molecular target: Rhodesain (Trypanosoma brucei rhodesiense) (UniProt Q95PM0); test: Inhibition of recombinant Trypanosoma brucei rhodesain expressed in Pichia pastoris at 5 uM using Z-FR-AMC as substrate preincubated for 10 mins followed by substrate addition and measured at 12 sec interval for 5 mins by fluorimetric analysis relative to control; conditions: time 15.0 min; method in brief: as §1
[5] = molecular target: Cruzipain (Trypanosoma cruzi) (UniProt P25779); test: Inhibition of recombinant Trypanosoma cruzi cruzain at 2.5 uM using Z-FR-AMC as substrate and measured at 12 sec interval for 5 mins without preincubation by fluorimetric analysis relative to control
Method in brief: as §1, with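 “pre-incubation. Z-FR-AMC 2.5 µM, read at 340/440 nm every 12 s for 5 min.” for “pre-incubation.”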

[6] = molecular target: Cruzipain (Trypanosoma cruzi) (UniProt P25779); test: Inhibition of recombinant Trypanosoma cruzi cruzain at 2.5 uM using Z-FR-AMC as substrate preincubated for 10 mins followed by substrate addition and measured at 12 sec interval for 5 mins by fluorimetric analysis relative to control; conditions: time 15.0 min
Method in brief: as §1, with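 “pre-incubation. Z-FR-AMC 2.5 µM, read at 340/440 nm every 12 s for 5 min.” for “pre-incubation.”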

[7] = molecular target: Rhodesain (Trypanosoma brucei rhodesiense) (UniProt Q95PM0); test: Inhibition of recombinant Trypanosoma brucei rhodesain expressed in Pichia pastoris at 2.5 uM using Z-FR-AMC as substrate and measured at 12 sec interval for 5 mins without preincubation by fluorimetric analysis relative to control
Method in brief: (§2)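 Run with no pre-incubation or with 10 min enzyme-compound pre-incubation. Fluorescence read at 340/440 nm. Concentration was set by solubility under assay conditions. Inhibition is against DMSO, with E-64 as positive control; triplicate.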

[8] = molecular target: Rhodesain (Trypanosoma brucei rhodesiense) (UniProt Q95PM0); test: Inhibition of recombinant Trypanosoma brucei rhodesain expressed in Pichia pastoris at 2.5 uM using Z-FR-AMC as substrate preincubated for 10 mins followed by substrate addition and measured at 12 sec interval for 5 mins by fluorimetric analysis relative to control; conditions: time 15.0 min; method in brief: as §2
[9] = system: Trypanosoma cruzi; test: Trypanocidal activity against Trypanosoma cruzi Tulahuen C4 assessed as reduction in parasite viability; assay type: functional, organism-based
[10] = system: Trypanosoma brucei brucei; test: Trypanocidal activity against Trypanosoma brucei brucei Squib 427 assessed as reduction in parasite viability; assay type: functional, organism-based
[11] = system: Trypanosoma brucei rhodesiense; test: Trypanocidal activity against Trypanosoma brucei rhodesiense STI B900 assessed as reduction in parasite viability; assay type: functional, organism-based
[12] = molecular target: Cruzipain (Trypanosoma cruzi) (UniProt P25779); test: Inhibition of recombinant Trypanosoma cruzi cruzain at 10 uM using Z-FR-AMC as substrate and measured at 12 sec interval for 5 mins without preincubation by fluorimetric analysis relative to control
Method in brief: as §1, with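 “pre-incubation. Z-FR-AMC 2.5 µM, read at 340/440 nm every 12 s for 5 min.” for “pre-incubation.”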

[13] = molecular target: Cruzipain (Trypanosoma cruzi) (UniProt P25779); test: Inhibition of recombinant Trypanosoma cruzi cruzain at 10 uM using Z-FR-AMC as substrate preincubated for 10 mins followed by substrate addition and measured at 12 sec interval for 5 mins by fluorimetric analysis relative to control; conditions: time 15.0 min
Method in brief: as §1, with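 “pre-incubation. Z-FR-AMC 2.5 µM, read at 340/440 nm every 12 s for 5 min.” for “pre-incubation.”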

[14] = molecular target: Rhodesain (Trypanosoma brucei rhodesiense) (UniProt Q95PM0); test: Inhibition of recombinant Trypanosoma brucei rhodesain expressed in Pichia pastoris at 10 uM using Z-FR-AMC as substrate and measured at 12 sec interval for 5 mins without preincubation by fluorimetric analysis relative to control
Method in brief: as §1, with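 “pre-incubation. Z-FR-AMC 2.5 µM, read at 340/440 nm every 12 s for 5 min.” for “pre-incubation.”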

[15] = molecular target: Rhodesain (Trypanosoma brucei rhodesiense) (UniProt Q95PM0); test: Inhibition of recombinant Trypanosoma brucei rhodesain expressed in Pichia pastoris at 10 uM using Z-FR-AMC as substrate preincubated for 10 mins followed by substrate addition and measured at 12 sec interval for 5 mins by fluorimetric analysis relative to control; conditions: time 15.0 min
Method in brief: as §1, with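 “pre-incubation. Z-FR-AMC 2.5 µM, read at 340/440 nm every 12 s for 5 min.” for “pre-incubation.”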

[16] = molecular target: Cruzipain (Trypanosoma cruzi, UniProt P25779); test: Inhibition of recombinant Trypanosoma cruzi cruzain using Z-FR-AMC as substrate and measured at 12 sec interval for 5 mins without preincubation by fluorimetric analysis
Cruzipain, sequence (P25779 whole entry): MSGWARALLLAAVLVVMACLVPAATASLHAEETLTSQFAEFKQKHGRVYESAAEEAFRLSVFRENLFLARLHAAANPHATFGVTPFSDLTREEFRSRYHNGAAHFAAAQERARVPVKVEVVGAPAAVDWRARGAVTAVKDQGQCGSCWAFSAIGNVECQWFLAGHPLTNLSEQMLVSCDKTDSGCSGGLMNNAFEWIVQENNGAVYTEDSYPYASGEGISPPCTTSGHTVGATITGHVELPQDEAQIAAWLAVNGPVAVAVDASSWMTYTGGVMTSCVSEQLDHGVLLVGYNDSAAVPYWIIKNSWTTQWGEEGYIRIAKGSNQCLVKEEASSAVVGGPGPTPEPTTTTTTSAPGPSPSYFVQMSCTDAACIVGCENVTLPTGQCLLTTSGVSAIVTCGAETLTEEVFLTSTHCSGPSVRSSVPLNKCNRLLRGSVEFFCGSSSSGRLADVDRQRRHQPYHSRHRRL
Method in brief: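 Cruzain (recombinant, 1 nM) in 0.1 M sodium acetate pH 5.5 with 0.01% Triton X-100 and 1 mM β-mercaptoethanol; Z-FR-AMC 2.5 µM, read at 340/440 nm every 12 s for 5 min, with or without 10 min enzyme–compound pre-incubation. […] For mechanism and Ki, 0.3–20.0 µM substrate and five inhibitor levels were used, with Lineweaver-Burk plots.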

[17] = molecular target: Cruzipain (Trypanosoma cruzi) (UniProt P25779); test: Inhibition of recombinant Trypanosoma cruzi cruzain at 10 uM preincubated for 10 mins in presence of 0.1% Triton X-100 relative to control
Method in brief: (§3)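 To test detergent sensitivity, cruzain was pre-incubated 10 min at room temperature with compound with no Triton X-100, 0.01% or 0.1% Triton X-100. Cleavage of Z-FR-AMC was then followed at pH 5.5 in acetate buffer. Percent inhibition was compared across detergent levels.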

[18] = molecular target: Cruzipain (Trypanosoma cruzi) (UniProt P25779); test: Inhibition of recombinant Trypanosoma cruzi cruzain at 10 uM preincubated for 10 mins in presence of 0.01% Triton X-100 relative to control; method in brief: as §3
[19] = molecular target: Cruzipain (Trypanosoma cruzi) (UniProt P25779); test: Inhibition of recombinant Trypanosoma cruzi cruzain at 10 uM preincubated for 10 mins in absence of Triton X-100 relative to control; method in brief: as §3
[20] = molecular target: Cruzipain (Trypanosoma cruzi) (UniProt P25779); test: Inhibition of recombinant Trypanosoma cruzi cruzain at 10 uM preincubated with BSA for 5 mins followed by incubation with enzyme for 5 mins followed by substrate addition relative to control; conditions: time 10.0 min
Method in brief: (§4)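 For BSA sensitivity, compound was held 5 min with BSA (2 mg/mL in 0.001% Triton X-100), then 5 min with 1 nM cruzain, before substrate was added and activity monitored. Parallel runs omitted BSA under otherwise identical conditions.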

[21] = molecular target: Cruzipain (Trypanosoma cruzi) (UniProt P25779); test: Inhibition of recombinant Trypanosoma cruzi cruzain at 10 uM preincubated with enzyme for 5 mins followed by substrate addition in absence of BSA relative to control; method in brief: as §4

Cruzipain (Trypanosoma cruzi), sequence (P25779 123-467 limits assumed): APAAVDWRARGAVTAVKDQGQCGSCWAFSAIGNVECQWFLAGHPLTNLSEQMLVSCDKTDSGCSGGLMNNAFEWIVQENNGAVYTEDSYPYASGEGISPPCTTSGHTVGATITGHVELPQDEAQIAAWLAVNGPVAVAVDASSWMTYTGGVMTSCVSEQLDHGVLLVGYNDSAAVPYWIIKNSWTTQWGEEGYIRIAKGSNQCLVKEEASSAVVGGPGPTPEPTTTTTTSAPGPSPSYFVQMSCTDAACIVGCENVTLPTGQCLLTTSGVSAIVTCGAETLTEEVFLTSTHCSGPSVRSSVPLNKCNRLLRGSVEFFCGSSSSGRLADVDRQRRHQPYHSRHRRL

| Structure (SMILES) | inhibition [1] | inhibition [2] | inhibition [3] | inhibition [4] | IC50 [9] | IC50 [10] | IC50 [11] | also measured |
| --- | --- | --- | --- | --- | --- | --- | --- | --- |
| Cc1ccc(C(=O)c2oc3ccc4c(C)cc(=O)oc4c3c2C)cc1 | 53.6% | 69% | 60.4% | 77.1% | 32 µM | 32 µM | 32 µM | inhibition [5]: 3%; inhibition [6]: 11%; inhibition [7]: 8%; inhibition [8]: 12% |
| CCOc1cccc(C(=O)Nc2ccc(-c3nc4ccccc4[nH]3)cc2)c1 | 88.1% | 72.7% | 53.7% | 75.6% | 32 µM | 32 µM | 32 µM | inhibition [12]: 89%; inhibition [13]: 100%; inhibition [14]: 46%; inhibition [15]: 100%; IC50 [16]: 2.6 µM; inhibition [17]: 34.6%; inhibition [18]: 100%; inhibition [19]: 100%; inhibition [20]: 16%; inhibition [21]: 97.9% |
